18 molecules from ChEMBL document CHEMBL1147789, “The search for novel TRPV1-antagonists: from carboxamides to benzimidazoles and indazolones” (Bioorg Med Chem Lett, 2006) can be followed below.

Series [1] concerns the target T1, Transient receptor potential cation channel subfamily V member 1 (Homo sapiens, UniProt Q8NER1). The series can be described thus: Antagonist activity against capsaicin-induced intracellular calcium ion increase in CHO cells expressing human TRPV1 in FLIPR assay. It counts as functional, cell-based.
The target of series [2] is T1, Transient receptor potential cation channel subfamily V member 1. The series can be described thus: Inhibition of acidic pH 5.5-stimulated current in CHO cells expressing human TRPV1 receptor at 100 nM by patch clamp. It counts as functional, cell-based. A general note: The patch-clamp technique gives a direct electrical read-out from membranes.
The nature of series [3]: AUC in hepatic portal vein of rat at 5 mg/kg, po. It counts as ADME, organism-based, Plasma. The arrangement: dose 5 mg/kg, route oral.
Series [4] is described as follows: Systemic AUC in rat at 5 mg/kg, po. It counts as ADME, organism-based. The arrangement: dose 5 mg/kg, route oral. The conditions noted are these: in vivo. In outline: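 Oral dose of 5 mpk; AUC taken from systemic blood levels.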
The target of series [5] is T1, Transient receptor potential cation channel subfamily V member 1. The series can be described thus: Inhibition of acidic pH 5.5-stimulated current in CHO cells expressing human TRPV1 receptor by patch clamp. The class given is functional, cell-based.
Series [6] addresses T2, Transient receptor potential cation channel subfamily V member 1 (Rattus norvegicus, UniProt O35433). The series can be described thus: Activity against capsaicin-induced […] in CHO cells expressing rat TRPV1 assessed by patch clamp. It counts as functional, cell-based. In outline:
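Whole-cell patch clamp on cells expressing rat TRPV1, stimulated with 500 nM capsaicin; IC50 for inhibition of the evoked response.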

The nature of series [7]: Clearance in rat at 1 mg/kg, iv. It counts as ADME, organism-based. The arrangement: dose 1 mg/kg, route intravenous. The conditions noted are these: in vivo.
The target of series [8] is Transient receptor potential cation channel subfamily V member 1 (Rattus norvegicus) (UniProt O35433). The series is described as follows: Decrease in carrageenan-induced thermal hyperalgesia in rat at 30 mg/kg, po. It counts as functional, organism-based. The arrangement: dose 30 mg/kg; scale not given: the % may be the effect or the level left. In outline:
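Rats received 0.1 mL intraplantar carrageenan, or saline for the uninflamed group, in the right hind limb. Two hours later they were dosed orally at 30 mpk. After 1 h, thermal withdrawal was retested three times on each hind paw (Hargreaves). Saline response was set as 0% hyperalgesia and carrageenan response as 100%.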

Series [9] in a line: Half life in rat at 1 mg/kg, iv. It counts as ADME, organism-based. The arrangement: dose 1 mg/kg, route intravenous. The note with it: in vivo.
Series [10] in a line: Volume of distribution in rat at 1 mg/kg, iv. The arrangement: dose 1 mg/kg, route intravenous. The conditions noted are these: in vivo, read-out: Vdss. It counts as ADME, organism-based.
Series [11] deals with T2, Transient receptor potential cation channel subfamily V member 1. The series can be described thus: Activity at rat TRPV1 as inhibition of pH 5.5-induced currents in CHO cells.

T1 sequence (Q8NER1 whole entry): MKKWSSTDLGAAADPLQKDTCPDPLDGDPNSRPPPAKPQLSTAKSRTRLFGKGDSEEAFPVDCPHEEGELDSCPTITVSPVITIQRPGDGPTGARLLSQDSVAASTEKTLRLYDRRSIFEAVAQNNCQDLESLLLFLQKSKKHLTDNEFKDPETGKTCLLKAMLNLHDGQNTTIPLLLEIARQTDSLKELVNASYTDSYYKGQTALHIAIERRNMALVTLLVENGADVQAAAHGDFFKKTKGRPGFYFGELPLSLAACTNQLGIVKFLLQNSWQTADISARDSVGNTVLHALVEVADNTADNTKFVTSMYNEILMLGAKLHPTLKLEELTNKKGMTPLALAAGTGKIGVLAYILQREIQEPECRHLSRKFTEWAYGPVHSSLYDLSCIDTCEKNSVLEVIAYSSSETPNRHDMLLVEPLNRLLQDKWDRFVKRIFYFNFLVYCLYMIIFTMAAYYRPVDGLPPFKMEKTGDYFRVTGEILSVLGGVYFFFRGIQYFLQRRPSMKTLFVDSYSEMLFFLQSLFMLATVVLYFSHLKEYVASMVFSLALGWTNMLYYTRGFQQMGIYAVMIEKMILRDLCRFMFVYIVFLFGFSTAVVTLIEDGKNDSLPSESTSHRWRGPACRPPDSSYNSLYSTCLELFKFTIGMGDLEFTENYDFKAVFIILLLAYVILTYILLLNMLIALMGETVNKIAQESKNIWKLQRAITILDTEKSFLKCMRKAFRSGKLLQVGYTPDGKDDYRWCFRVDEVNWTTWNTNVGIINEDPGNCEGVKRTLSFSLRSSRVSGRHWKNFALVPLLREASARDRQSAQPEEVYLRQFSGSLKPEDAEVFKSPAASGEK
T2 sequence (O35433 whole entry): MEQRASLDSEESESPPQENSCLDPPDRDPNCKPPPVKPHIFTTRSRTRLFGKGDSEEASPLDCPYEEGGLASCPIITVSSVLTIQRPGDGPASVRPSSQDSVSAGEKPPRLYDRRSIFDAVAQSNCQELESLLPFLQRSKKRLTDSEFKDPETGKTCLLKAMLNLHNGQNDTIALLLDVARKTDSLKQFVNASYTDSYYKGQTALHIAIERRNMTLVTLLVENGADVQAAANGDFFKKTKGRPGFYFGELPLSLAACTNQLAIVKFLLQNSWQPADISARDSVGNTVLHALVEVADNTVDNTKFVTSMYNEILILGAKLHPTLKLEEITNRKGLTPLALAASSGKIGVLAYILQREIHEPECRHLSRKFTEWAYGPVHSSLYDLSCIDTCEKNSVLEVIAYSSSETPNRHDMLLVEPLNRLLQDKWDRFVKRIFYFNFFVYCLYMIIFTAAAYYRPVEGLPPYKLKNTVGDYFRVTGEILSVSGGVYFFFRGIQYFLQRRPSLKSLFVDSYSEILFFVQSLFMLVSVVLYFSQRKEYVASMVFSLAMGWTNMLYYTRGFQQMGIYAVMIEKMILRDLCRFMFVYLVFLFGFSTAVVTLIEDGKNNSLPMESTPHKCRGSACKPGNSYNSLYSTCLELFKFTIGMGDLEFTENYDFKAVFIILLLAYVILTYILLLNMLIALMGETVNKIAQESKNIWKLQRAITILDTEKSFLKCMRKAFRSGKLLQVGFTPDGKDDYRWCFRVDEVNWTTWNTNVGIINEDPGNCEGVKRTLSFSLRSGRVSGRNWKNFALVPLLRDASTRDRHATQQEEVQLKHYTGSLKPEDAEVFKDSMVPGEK
Chain of Transient receptor potential cation channel subfamily V member 1 (Rattus norvegicus) (O35433 whole entry): as above

A word on the IC50: it is the point on the concentration scale where inhibition reaches its midpoint. As for `Cc1ccc(C(=O)Nc2ccc(-c3ncccc3C(F)(F)F)cc2)cc1`, in [1], the IC50 amounted to 1100 nM.
Take `Cc1cccnc1-c1ccc(NC(=O)c2cccc(C(F)(F)F)c2)cc1`: the 50% inhibitory concentration (IC50) in series [1] is 640 nM.
Still for that read-out and setting: for `Cc1cccnc1-c1ccc2c(=O)n(-c3ccc(C(F)(F)F)cc3)[nH]c2n1` the value was 270 nM; for `COc1ccccc1-c1ccc2c(=O)n(-c3ccc(C(F)(F)F)cc3)[nH]c2c1`, 170 nM; for `Oc1c2c(nn1-c1ccc(C(F)(F)F)cc1)NC(c1ncccc1C(F)(F)F)CC2` (stereo not drawn), 290 nM.
The same measure, in the same setting: the same measure for `O=C(Nc1ccc(-c2ncccc2C(F)(F)F)cc1)c1ccccc1`: 2400 nM.
For orientation: inhibition means how much of the control response was suppressed. The term AUC denotes the area under the concentration-time curve, a measure of exposure. Consider `FC(F)(F)c1ccc(-c2nc3cc(-c4ncccc4C(F)(F)F)ccc3[nH]2)cc1`, for which the inhibition in series [2] is 95%. Besides, the AUC was 1.48 µM·h in [3] and 1.25 µM·h in series [4]. Also, the concentration for half-maximal inhibition (IC50) in series [1] turned out to be 22 nM.
As to `O=C(Nc1ccc(-c2ccccn2)cc1)c1ccc(C(F)(F)F)cc1`, the IC50 in series [1] came out at 1500 nM.
Same read-out and setting: the same measure for `O=c1c2ccccc2[nH]n1-c1ccc(C(F)(F)F)cc1`: 340 nM.
Consider `Cc1cccnc1-c1ccc(NC(=O)c2ccc(C(F)(F)F)cc2)cc1`, for which, in series [1], the IC50 is 160 nM.
Turning to `O=C(Nc1ccc(-c2ncccc2C(F)(F)F)cc1)c1ccc(C(F)(F)F)cc1`, the AUC in [3] worked out at 0.08 µM·h; in series [4], 0.04 µM·h. Also, the half-maximal inhibitory concentration (IC50) was 24 nM in series [1] and 33 nM in series [5].
In the case of `CC(C)(C)c1ccc(-c2nc3cc(-c4ncccc4C(F)(F)F)ccc3[nH]2)cc1`, the IC50 in [1] came out at 224 nM.
For orientation: clearance means a measure of how efficiently the substance is removed, as volume per time. A word on the half-life: it is the time needed for the level to fall by half in the phase considered. On to `O=c1c2ccc(-c3ncccc3C(F)(F)F)cc2[nH]n1-c1ccc(C(F)(F)F)cc1`, for which the half-inhibitory concentration (IC50) in series [6] stood at 220 nM; in [1], 35 nM; in series [11], 65 nM; in series [5], 4 nM. In addition, the AUC in series [3] came to 6.2 µM·h; in series [4], 3 µM·h. The clearance in series [7] came out at 8 mL/min/kg. The molecule further registered an Activity in series [8] of 50%. Also, the half-life in [9] was 3.6 h. In addition, the Vd in [10] is 2 L/kg.
Regarding `Cc1cccnc1-c1ccc2c(=O)n(-c3ccc(C(F)(F)F)cc3)[nH]c2c1`, in series [1], the IC50 stood at 180 nM.
For the molecule `Fc1ccc(-c2nc3cc(-c4ncccc4C(F)(F)F)ccc3[nH]2)cc1`, the IC50 in series [1] is 320 nM.
Consider `O=c1c2cc(-c3ncccc3C(F)(F)F)ccc2[nH]n1-c1ccc(C(F)(F)F)cc1`, for which the IC50 in series [1] turned out to be 370 nM.
As for `CC(C)(C)c1ccc(C(=O)Nc2ccc(-c3ncccc3C(F)(F)F)cc2)cc1`, in series [1], the 50% inhibitory concentration (IC50) stood at 470 nM.
Turning to `Cc1ccc(-c2nc3cc(-c4ncccc4C(F)(F)F)ccc3[nH]2)cc1`, in series [1], the IC50 came to 170 nM.
